ChEMBL document CHEMBL1671627, “Increasing trends in antimicrobial resistance among clinically important anaerobes and Bacteroides fragilis isolates causing nosocomial infections: emerging resistance to carbapenems” (2008)
Converted amounts (≈) assume the structure as drawn.

What was measured:
Format in all cases: functional
Parvimonas micra = experiment: Antibacterial activity against beta-lactamase producing Micromonas micros assessed as susceptible isolates by CLSI agar dilution method in presence of clavulanate
Summary of the method: (§1)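 CLSI agar dilution MICs for anaerobic blood isolates (nonduplicate) collected from bloodstream-infection patients at a Taiwanese tertiary hospital, January–December 2006. Isolates were spotted by Steers replicator onto supplemented Brucella blood agar and incubated anaerobically for 48 h at 35°C. MIC was the lowest drug concentration inhibiting growth. Each run included B. fragilis ATCC 25285, B. thetaiotaomicron ATCC 29741 and E. lentum ATCC 43055 as quality-control strains.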

Clostridium septicum [1] = experiment: Antibacterial activity against beta-lactamase producing Clostridium septicum assessed as resistant isolates by CLSI agar dilution method in presence of clavulanate
Summary of the method: (§2)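 207 nonduplicate anaerobic blood isolates from patients with bloodstream infections at NTUH, collected January–December 2006. MICs were determined by agar dilution following CLSI guidelines. Inocula were applied with a Steers replicator onto supplemented Brucella blood agar and incubated 48 h at 35°C in an anaerobic chamber. MIC was the lowest concentration inhibiting growth. B. fragilis ATCC 25285, B. thetaiotaomicron ATCC 29741 and E. lentum ATCC 43055 served as controls in each run.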

Clostridium tertium [2] = experiment: Antibacterial activity against beta-lactamase producing Clostridium tertium assessed as susceptible isolates by CLSI agar dilution method in presence of clavulanate; summary of the method: as §1
Finegoldia magna [3] = experiment: Antibacterial activity against beta-lactamase producing Finegoldia magna assessed as susceptible isolates by CLSI agar dilution method in presence of clavulanate; summary of the method: as §1
[4] = test system: Fusobacterium necrophorum; experiment: Antibacterial activity against Fusobacterium necrophorum assessed as resistant isolates by CLSI agar dilution method in presence of clavulanate; summary of the method: as §2
[5] = test system: Peptoniphilus asaccharolyticus; experiment: Antibacterial activity against beta-lactamase producing Peptoniphilus asaccharolyticus assessed as resistant isolates by CLSI agar dilution method in presence of clavulanate; summary of the method: as §2
Prevotella bivia [6] = experiment: Antibacterial activity against Prevotella bivia assessed as susceptible isolates by CLSI agar dilution method in presence of clavulanate
Summary of the method: (§3)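 Agar dilution per CLSI guidelines on nonduplicate anaerobic bloodstream isolates collected at NTUH, January to December 2006. Isolates were spotted by Steers replicator onto supplemented Brucella blood agar and incubated anaerobically for 48 h at 35°C. MIC was the lowest drug concentration that inhibited growth. B. fragilis ATCC 25285, B. thetaiotaomicron ATCC 29741 and E. lentum ATCC 43055 were run as QC in each run.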

Clostridium tertium [7] = experiment: Antibacterial activity against beta-lactamase producing Clostridium tertium assessed as resistant isolates by CLSI agar dilution method in presence of clavulanate; summary of the method: as §2
Prevotella intermedia [8] = experiment: Antibacterial activity against Prevotella intermedia by CLSI agar dilution method in presence of clavulanate; summary of the method: as §3
Prevotella bivia [9] = experiment: Antibacterial activity against Prevotella bivia assessed as resistant isolates by CLSI agar dilution method in presence of clavulanate; summary of the method: as §2
Clostridium septicum [10] = experiment: Antibacterial activity against beta-lactamase producing Clostridium septicum by CLSI agar dilution method in presence of clavulanate; summary of the method: as §1
Fusobacterium mortiferum [11] = experiment: Antibacterial activity against Fusobacterium mortiferum assessed as susceptible isolates by CLSI agar dilution method in presence of clavulanate; summary of the method: as §3
[12] = test system: Peptostreptococcus anaerobius; experiment: Antibacterial activity against beta-lactamase producing Peptostreptococcus anaerobius assessed as susceptible isolates by CLSI agar dilution method in presence of clavulanate; summary of the method: as §1
Bacteroides caccae [13] = experiment: Antibacterial activity against beta-lactamase producing Bacteroides caccae assessed as susceptible isolates by CLSI agar dilution method in presence of clavulanate; summary of the method: as §3
Clostridium tertium [14] = experiment: Antibacterial activity against beta-lactamase producing Clostridium tertium assessed as resistant isolates by CLSI agar dilution method
Prevotella intermedia [15] = experiment: Antibacterial activity against Prevotella intermedia assessed as susceptible isolates by CLSI agar dilution method
Fusobacterium nucleatum = experiment: Antibacterial activity against Fusobacterium nucleatum by CLSI agar dilution method
Prevotella bivia [16] = experiment: Antibacterial activity against Prevotella bivia by CLSI agar dilution method
Prevotella bivia [17] = experiment: Antibacterial activity against Prevotella bivia by CLSI agar dilution method in presence of Tazobactam; summary of the method: as §3
[18] = test system: Clostridium paraputrificum; experiment: Antibacterial activity against beta-lactamase producing Clostridium paraputrificum assessed as susceptible isolates by CLSI agar dilution method
Clostridium tertium [19] = experiment: Antibacterial activity against beta-lactamase producing Clostridium tertium by CLSI agar dilution method
Veillonella parvula [20] = experiment: Antibacterial activity against Veillonella parvula by CLSI agar dilution method
Clostridium septicum [21] = experiment: Antibacterial activity against beta-lactamase producing Clostridium septicum assessed as resistant isolates by CLSI agar dilution method
Phocaeicola vulgatus = experiment: Antibacterial activity against beta-lactamase producing Bacteroides vulgatus assessed as resistant isolates by CLSI agar dilution method in presence of Tazobactam; summary of the method: as §2
Bacteroides caccae [22] = experiment: Antibacterial activity against beta-lactamase producing Bacteroides caccae assessed as susceptible isolates by CLSI agar dilution method
Veillonella parvula [23] = experiment: Antibacterial activity against Veillonella parvula by CLSI agar dilution method in presence of Tazobactam; summary of the method: as §3
Fusobacterium mortiferum [24] = experiment: Antibacterial activity against Fusobacterium mortiferum assessed as susceptible isolates by CLSI agar dilution method in presence of Tazobactam; summary of the method: as §3
[25] = test system: Prevotella melaninogenica; experiment: Antibacterial activity against Prevotella melaninogenica assessed as susceptible isolates by CLSI agar dilution method
Bacteroides fragilis [26] = experiment: Antibacterial activity against Bacteroides fragilis assessed as susceptible isolates by CLSI agar dilution method in presence of Tazobactam; summary of the method: as §3
Fusobacterium varium = experiment: Antibacterial activity against Fusobacterium varium by CLSI agar dilution method
Bacteroides uniformis = experiment: Antibacterial activity against beta-lactamase producing Bacteroides uniformis assessed as resistant isolates by CLSI agar dilution method in presence of Tazobactam; summary of the method: as §2
Bacteroides fragilis [27] = experiment: Antibacterial activity against Bacteroides fragilis assessed as resistant isolates by CLSI agar dilution method
[28] = test system: Prevotella melaninogenica; experiment: Antibacterial activity against Prevotella melaninogenica assessed as resistant isolates by CLSI agar dilution method in presence of Tazobactam; summary of the method: as §2
Fusobacterium mortiferum [29] = experiment: Antibacterial activity against Fusobacterium mortiferum assessed as resistant isolates by CLSI agar dilution method
Bacteroides fragilis [30] = experiment: Antibacterial activity against Bacteroides fragilis by CLSI agar dilution method
Clostridium septicum [31] = experiment: Antibacterial activity against beta-lactamase producing Clostridium septicum by CLSI agar dilution method
Finegoldia magna [32] = experiment: Antibacterial activity against beta-lactamase producing Finegoldia magna assessed as resistant isolates by CLSI agar dilution method in presence of Tazobactam; summary of the method: as §2
[33] = test system: Bacteroides thetaiotaomicron; experiment: Antibacterial activity against beta-lactamase producing Bacteroides thetaiotaomicron assessed as susceptible isolates by CLSI agar dilution method
Bacteroides caccae [34] = experiment: Antibacterial activity against beta-lactamase producing Bacteroides caccae assessed as resistant isolates by CLSI agar dilution method in presence of Tazobactam; summary of the method: as §2
Clostridium septicum [35] = experiment: Antibacterial activity against beta-lactamase producing Clostridium septicum assessed as susceptible isolates by CLSI agar dilution method

CC1(C)S[C@@H]2[C@H](NC(=O)[C@H](N)c3ccc(O)cc3)C(=O)N2[C@H]1C(=O)O [AMOXICILLIN]
Activity (Parvimonas micra): 94%
Activity (Clostridium septicum [1]): 4%
Activity (Clostridium tertium [2]): 96%
Activity (Finegoldia magna [3]): 94%
Activity [4]: 7%
Activity [5]: 3%
Activity (Prevotella bivia [6]): 81%
Activity (Clostridium tertium [7]): 4%
MIC50 (Prevotella intermedia [8]): 4 µg/mL
MIC90 (Prevotella intermedia [8]): 16 µg/mL
Activity (Prevotella bivia [9]): 6%
MIC50 (Clostridium septicum [10]): 0.5 µg/mL
MIC90 (Clostridium septicum [10]): 2 µg/mL
Activity (Fusobacterium mortiferum [11]): 89%
Activity [12]: 94%
Activity (Bacteroides caccae [13]): 53%

CCN1CCN(C(=O)N[C@@H](C(=O)N[C@@H]2C(=O)N3[C@@H]2SC(C)(C)[C@@H]3C(=O)O)c2ccccc2)C(=O)C1=O [PIPERACILLIN]
Activity (Clostridium tertium [14]): 0%
Activity (Prevotella intermedia [15]): 71%
MIC50 (Fusobacterium nucleatum): 2 µg/mL (≈ 3.86 µM)
MIC90 (Fusobacterium nucleatum): 8 µg/mL (≈ 15.5 µM)
MIC50 (Prevotella bivia [16]): 16 µg/mL (≈ 30.9 µM)
MIC90 (Prevotella bivia [16]): 128 µg/mL (≈ 247 µM)
MIC (Prevotella bivia [17]): 0.03 µg/mL
MIC50 (Prevotella bivia [17]): 0.03 µg/mL
MIC90 (Prevotella bivia [17]): 1 µg/mL
Activity [18]: 100%
MIC50 (Clostridium tertium [19]): 0.25 µg/mL (≈ 0.483 µM)
MIC90 (Clostridium tertium [19]): 2 µg/mL (≈ 3.86 µM)
MIC (Veillonella parvula [20]): 1 µg/mL (≈ 1.93 µM)
Activity (Clostridium septicum [21]): 0%
Activity (Phocaeicola vulgatus): 4%
Activity (Bacteroides caccae [22]): 35%
MIC (Veillonella parvula [23]): > 0.03 µg/mL
Activity (Fusobacterium mortiferum [24]): 100%
Activity [25]: 71%
Activity (Bacteroides fragilis [26]): 95%
MIC50 (Fusobacterium varium): 2 µg/mL (≈ 3.86 µM)
MIC90 (Fusobacterium varium): 8 µg/mL (≈ 15.5 µM)
Activity (Bacteroides uniformis): 4%
Activity (Bacteroides fragilis [27]): 35%
Activity [28]: 0%
Activity (Fusobacterium mortiferum [29]): 10%
MIC50 (Bacteroides fragilis [30]): 8 µg/mL (≈ 15.5 µM)
MIC90 (Bacteroides fragilis [30]): > 128 µg/mL
MIC50 (Clostridium septicum [31]): 0.25 µg/mL (≈ 0.483 µM)
MIC90 (Clostridium septicum [31]): 2 µg/mL (≈ 3.86 µM)
Activity (Finegoldia magna [32]): 0%
Activity [33]: 63%
Activity (Bacteroides caccae [34]): 4%
Activity (Clostridium septicum [35]): 100%
